# Experimental data reported in ChEMBL document CHEMBL1275351, “Novel spirotetracyclic zwitterionic dual H(1)/5-HT(2A) receptor antagonists for the treatment of sleep disorders” (J Med Chem, 2010).
# What was measured:
# Rattus norvegicus [1] = experiment: Hypnotic activity in Sprague-Dawley rat assessed as non-rapid eye movement sleep at 1 mg/kg, po administered during active phase; assay type: functional
# Method in brief: (§1)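 Male Sprague-Dawley rats (275-300 g) carried implanted telemetric EEG/EMG transmitters and were used 3 weeks after surgery. Oral dosing (2 mL/kg) was given 6 h after lights off (CT18) in a randomized crossover versus vehicle. Recording ran for 5 h in 10 s epochs scored by FFT. n = 8, mean ± SEM; one-way ANOVA with Dunnett's test.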
# Rattus norvegicus [2] = experiment: Hypnotic activity in Sprague-Dawley rat assessed as rapid eye movement sleep at 3 mg/kg, po administered during active phase; assay type: functional; method in brief: as §1
# Rattus norvegicus [3] = experiment: Hypnotic activity in Sprague-Dawley rat assessed as rapid eye movement sleep at 1 mg/kg, po administered during active phase; assay type: functional; method in brief: as §1
# Cytochrome P450 3A4 = Cytochrome P450 3A4 (Homo sapiens, UniProt P08684); experiment: Inhibition of human CYP3A4 transfected in bactosome expression system by spectrofluorimetry; assay type: ADME
# Sequence of Cytochrome P450 3A4 (P08684 whole entry): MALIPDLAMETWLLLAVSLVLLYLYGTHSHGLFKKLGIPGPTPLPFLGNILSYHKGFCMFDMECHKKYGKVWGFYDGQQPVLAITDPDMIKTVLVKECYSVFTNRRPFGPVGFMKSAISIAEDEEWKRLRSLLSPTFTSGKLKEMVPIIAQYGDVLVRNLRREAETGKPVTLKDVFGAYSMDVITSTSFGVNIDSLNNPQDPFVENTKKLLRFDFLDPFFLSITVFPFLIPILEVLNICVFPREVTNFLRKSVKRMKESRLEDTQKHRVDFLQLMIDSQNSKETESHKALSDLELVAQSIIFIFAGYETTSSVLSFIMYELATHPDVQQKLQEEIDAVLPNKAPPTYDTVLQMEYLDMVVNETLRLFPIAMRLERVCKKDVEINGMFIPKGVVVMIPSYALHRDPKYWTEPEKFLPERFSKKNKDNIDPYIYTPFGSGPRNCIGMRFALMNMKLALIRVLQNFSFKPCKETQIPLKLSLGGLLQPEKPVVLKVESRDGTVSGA
# Method in brief: (§2)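 Recombinant human CYP Bactosomes (0.1 mg/mL) in 50 mM phosphate buffer, pH 7.4. Compound at 0.1-10 μM was preincubated with fluorogenic substrate for 10 min at 37 °C, and the reaction was started with an NADPH regenerating system. Metabolite fluorescence was followed for 10 min. Substrates: 1A2 ethoxyresorufin 0.5 μM; 2C9 FCA 50 μM; 2C19 BMC 10 μM; 2D6 MMC 10 μM; 3A4 DEF 1 μM or 7-BQ 25 μM. Run in triplicate.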
# Rattus norvegicus [4] = experiment: Hypnotic activity in Sprague-Dawley rat assessed as rapid eye movement latency period at 1 mg/kg, po administered during active phase; assay type: functional; method in brief: as §1
# [5] = Fraction unbound in rat blood; assay type: ADME, tissue-based
# Rattus norvegicus [6] = experiment: Hypnotic activity in Sprague-Dawley rat assessed as non-rapid eye movement sleep at 3 mg/kg, po administered during active phase; assay type: functional; method in brief: as §1
# [7] = target: Voltage-gated inwardly rectifying potassium channel KCNH2 (Homo sapiens, UniProt Q12809); experiment: Displacement of [3H]dofetilide from human ERG by scintillation proximity assay
# Cytochrome P450 2C19 = Cytochrome P450 2C19 (Homo sapiens, UniProt P33261); experiment: Inhibition of human CYP2C19 transfected in bactosome expression system by spectrofluorimetry; assay type: ADME; method in brief: as §2
# Sequence of Cytochrome P450 2C19 (P33261 whole entry): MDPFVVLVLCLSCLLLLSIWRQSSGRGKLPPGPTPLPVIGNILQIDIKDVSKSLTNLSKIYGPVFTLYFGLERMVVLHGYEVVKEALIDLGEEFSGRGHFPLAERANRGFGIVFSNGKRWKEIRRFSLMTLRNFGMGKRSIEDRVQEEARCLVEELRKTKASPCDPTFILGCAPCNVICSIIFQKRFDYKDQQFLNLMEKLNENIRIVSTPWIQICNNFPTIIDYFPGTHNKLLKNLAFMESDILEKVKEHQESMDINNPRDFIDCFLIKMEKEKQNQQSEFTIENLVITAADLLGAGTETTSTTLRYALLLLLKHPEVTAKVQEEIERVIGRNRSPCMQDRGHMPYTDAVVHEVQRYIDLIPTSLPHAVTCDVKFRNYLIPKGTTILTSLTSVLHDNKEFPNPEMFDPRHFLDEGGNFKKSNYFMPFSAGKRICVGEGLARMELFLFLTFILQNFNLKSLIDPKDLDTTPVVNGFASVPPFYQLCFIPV
# Rattus norvegicus [8] = experiment: Hypnotic activity in Sprague-Dawley rat assessed as total sleep time at 1 mg/kg, po administered during active phase; assay type: functional; method in brief: as §1
# Rattus norvegicus [9] = experiment: Hypnotic activity in Sprague-Dawley rat assessed as rapid eye movement latency period at 10 mg/kg, po administered during active phase; assay type: functional; method in brief: as §1
# [10] = Fraction unbound in rat brain; assay type: ADME, tissue-based
# Rattus norvegicus [11] = experiment: Hypnotic activity in Sprague-Dawley rat assessed as non-rapid eye movement latency period at 1 mg/kg, po administered during active phase; assay type: functional; method in brief: as §1
# Histamine H1 receptor [12] = target: Histamine H1 receptor (Homo sapiens, UniProt P35367); experiment: Antagonist activity against human histamine H1 receptor expressed in CHO cells by FLIPR assay; assay type: functional, cell-based
# Sequence of Histamine H1 receptor (Homo sapiens, UniProt P35367) (P35367 whole entry): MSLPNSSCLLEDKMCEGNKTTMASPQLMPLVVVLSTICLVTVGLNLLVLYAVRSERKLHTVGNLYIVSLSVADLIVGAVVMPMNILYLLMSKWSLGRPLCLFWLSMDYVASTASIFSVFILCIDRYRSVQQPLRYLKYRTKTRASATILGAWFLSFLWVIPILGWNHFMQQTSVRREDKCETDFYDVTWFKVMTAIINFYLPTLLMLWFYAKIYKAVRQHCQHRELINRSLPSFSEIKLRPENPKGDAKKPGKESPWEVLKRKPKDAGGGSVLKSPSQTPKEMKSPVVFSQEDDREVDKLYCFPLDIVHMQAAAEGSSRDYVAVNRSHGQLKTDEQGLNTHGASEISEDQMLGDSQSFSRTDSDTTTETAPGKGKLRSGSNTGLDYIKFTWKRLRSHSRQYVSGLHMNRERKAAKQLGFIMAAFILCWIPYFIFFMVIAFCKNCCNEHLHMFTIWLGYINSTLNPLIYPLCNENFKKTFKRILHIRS
# Cytochrome P450 1A2 = target: T1, Cytochrome P450 1A2 (Homo sapiens, UniProt P05177); experiment: Inhibition of human CYP1A2 transfected in bactosome expression system by spectrofluorimetry; assay type: ADME; method in brief: as §2
# T1 sequence (P05177 whole entry): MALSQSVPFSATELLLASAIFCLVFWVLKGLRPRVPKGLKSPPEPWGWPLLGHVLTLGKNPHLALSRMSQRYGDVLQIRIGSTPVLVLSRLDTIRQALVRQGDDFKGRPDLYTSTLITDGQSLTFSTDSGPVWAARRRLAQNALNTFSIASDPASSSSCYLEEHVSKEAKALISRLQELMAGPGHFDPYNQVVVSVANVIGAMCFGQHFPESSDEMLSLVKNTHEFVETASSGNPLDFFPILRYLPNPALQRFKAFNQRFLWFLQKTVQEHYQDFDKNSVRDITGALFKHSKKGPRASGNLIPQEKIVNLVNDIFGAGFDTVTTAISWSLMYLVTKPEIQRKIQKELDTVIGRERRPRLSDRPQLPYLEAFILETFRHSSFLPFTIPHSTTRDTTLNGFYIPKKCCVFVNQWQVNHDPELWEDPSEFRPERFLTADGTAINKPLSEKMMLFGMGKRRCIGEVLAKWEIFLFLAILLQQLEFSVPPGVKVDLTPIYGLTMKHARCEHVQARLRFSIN
# Cytochrome P450 2C9 = Cytochrome P450 2C9 (Homo sapiens, UniProt P11712); experiment: Inhibition of human CYP2C9 transfected in bactosome expression system by spectrofluorimetry; assay type: ADME; method in brief: as §2
# Sequence of Cytochrome P450 2C9 (P11712 whole entry): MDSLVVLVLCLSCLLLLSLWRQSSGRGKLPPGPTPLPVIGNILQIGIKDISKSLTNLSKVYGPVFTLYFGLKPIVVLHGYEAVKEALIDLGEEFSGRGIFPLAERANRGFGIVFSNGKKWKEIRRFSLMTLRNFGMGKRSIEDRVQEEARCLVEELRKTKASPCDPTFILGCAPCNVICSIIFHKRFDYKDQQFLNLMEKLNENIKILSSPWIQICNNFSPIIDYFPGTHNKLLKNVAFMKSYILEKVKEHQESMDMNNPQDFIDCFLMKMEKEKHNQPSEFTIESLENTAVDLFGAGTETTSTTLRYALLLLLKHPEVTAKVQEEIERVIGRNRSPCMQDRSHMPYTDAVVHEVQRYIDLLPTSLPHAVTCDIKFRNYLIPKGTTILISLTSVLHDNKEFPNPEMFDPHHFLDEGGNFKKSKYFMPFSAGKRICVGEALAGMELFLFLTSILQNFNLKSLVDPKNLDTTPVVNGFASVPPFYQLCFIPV
# [13] = target: 5-hydroxytryptamine receptor 2A (Homo sapiens, UniProt P28223); experiment: Antagonist activity at human 5HT2A receptor expressed in HEK cells assessed as inhibition of intracellular calcium accumulation by aequorin assay; assay type: functional, cell-based, HEK293
# Sequence of 5-hydroxytryptamine receptor 2A (P28223 whole entry): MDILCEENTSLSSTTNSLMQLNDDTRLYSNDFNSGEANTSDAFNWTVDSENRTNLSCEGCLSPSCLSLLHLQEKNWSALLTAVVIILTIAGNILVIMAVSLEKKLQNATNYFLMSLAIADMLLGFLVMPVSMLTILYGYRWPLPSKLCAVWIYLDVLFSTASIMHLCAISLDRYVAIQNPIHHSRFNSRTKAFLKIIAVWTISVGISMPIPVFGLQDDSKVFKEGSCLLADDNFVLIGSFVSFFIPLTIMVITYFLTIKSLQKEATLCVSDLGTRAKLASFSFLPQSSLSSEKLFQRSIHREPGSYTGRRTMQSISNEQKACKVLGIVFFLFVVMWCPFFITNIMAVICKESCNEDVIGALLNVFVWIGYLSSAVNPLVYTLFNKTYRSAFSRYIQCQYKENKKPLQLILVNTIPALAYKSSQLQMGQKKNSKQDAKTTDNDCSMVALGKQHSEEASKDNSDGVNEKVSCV
# [14] = target: T2, 5-hydroxytryptamine receptor 2C (Homo sapiens, UniProt P28335); experiment: Antagonist activity at human 5HT2C receptor expressed in human SH-SY5Y cells by FLIPR assay; assay type: functional, cell-based
# T2 sequence (P28335 whole entry): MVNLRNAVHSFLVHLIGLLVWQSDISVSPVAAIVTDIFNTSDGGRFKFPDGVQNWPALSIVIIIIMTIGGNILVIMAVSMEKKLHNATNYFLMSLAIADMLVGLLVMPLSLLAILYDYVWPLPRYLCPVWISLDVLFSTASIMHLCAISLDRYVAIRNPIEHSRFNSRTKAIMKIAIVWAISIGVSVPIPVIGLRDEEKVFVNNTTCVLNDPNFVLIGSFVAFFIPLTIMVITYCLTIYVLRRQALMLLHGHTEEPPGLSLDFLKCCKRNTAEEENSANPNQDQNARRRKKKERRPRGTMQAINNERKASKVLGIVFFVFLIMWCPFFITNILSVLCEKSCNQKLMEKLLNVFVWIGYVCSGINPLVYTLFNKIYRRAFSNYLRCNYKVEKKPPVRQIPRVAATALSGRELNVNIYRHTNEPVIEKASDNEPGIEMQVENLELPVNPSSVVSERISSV
# Rattus norvegicus [15] = experiment: Hypnotic activity in Sprague-Dawley rat assessed as rapid eye movement latency period at 3 mg/kg, po administered during active phase; assay type: functional; method in brief: as §1
# Histamine H1 receptor [16] = target: Histamine H1 receptor (Rattus norvegicus, UniProt P31390); experiment: Displacement of [3H]pyrilamine from histamine H1 receptor in Sprague-Dawley rat cortical membrane by liquid scintillation counting
# Sequence of Histamine H1 receptor (Rattus norvegicus, UniProt P31390) (P31390 whole entry): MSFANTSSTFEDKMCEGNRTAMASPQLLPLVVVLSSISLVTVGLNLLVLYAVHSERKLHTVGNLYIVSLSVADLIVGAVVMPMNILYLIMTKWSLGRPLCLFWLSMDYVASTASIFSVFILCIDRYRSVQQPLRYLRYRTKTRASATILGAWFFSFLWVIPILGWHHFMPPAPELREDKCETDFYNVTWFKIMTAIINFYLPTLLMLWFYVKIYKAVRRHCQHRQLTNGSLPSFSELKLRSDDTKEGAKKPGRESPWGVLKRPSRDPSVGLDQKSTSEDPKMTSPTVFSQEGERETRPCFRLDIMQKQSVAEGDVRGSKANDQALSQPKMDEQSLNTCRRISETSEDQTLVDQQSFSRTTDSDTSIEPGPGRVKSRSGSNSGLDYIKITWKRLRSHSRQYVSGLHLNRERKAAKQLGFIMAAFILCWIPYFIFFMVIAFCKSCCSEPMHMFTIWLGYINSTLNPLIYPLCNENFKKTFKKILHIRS
# Method in brief: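 Cerebral cortex membranes from male Sprague-Dawley rats (200-250 g), 150 μg/well. Incubated with 0.6 nM [3H]pyrilamine in 50 mM HEPES, pH 7.4, for 2 h at room temperature. Filtered on PEI-soaked GF/B and counted by scintillation. Nonspecific binding with 10 μM cetirizine. Ki by Cheng-Prusoff; mean of two experiments in duplicate.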
# [17] = target: 5-hydroxytryptamine receptor 2B (Homo sapiens, UniProt P41595); experiment: Antagonist activity at human 5HT2B receptor expressed in human SH-SY5Y cells by FLIPR assay
# Sequence of 5-hydroxytryptamine receptor 2B (P41595 whole entry): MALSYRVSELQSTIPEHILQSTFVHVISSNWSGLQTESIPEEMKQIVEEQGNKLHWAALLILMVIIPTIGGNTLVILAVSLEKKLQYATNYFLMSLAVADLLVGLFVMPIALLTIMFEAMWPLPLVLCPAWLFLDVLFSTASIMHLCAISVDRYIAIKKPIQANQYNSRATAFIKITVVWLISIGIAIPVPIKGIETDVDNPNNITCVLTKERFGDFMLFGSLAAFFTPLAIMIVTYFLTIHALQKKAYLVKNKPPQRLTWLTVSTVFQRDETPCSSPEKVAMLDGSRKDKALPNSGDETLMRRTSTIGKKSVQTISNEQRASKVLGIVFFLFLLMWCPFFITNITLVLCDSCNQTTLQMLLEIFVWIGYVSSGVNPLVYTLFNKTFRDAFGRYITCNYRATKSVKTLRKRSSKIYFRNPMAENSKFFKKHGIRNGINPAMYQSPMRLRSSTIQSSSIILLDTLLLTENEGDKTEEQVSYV
# Rattus norvegicus [18] = experiment: Hypnotic activity in Sprague-Dawley rat assessed as non-rapid eye movement sleep at 10 mg/kg, po administered during active phase; assay type: functional; method in brief: as §1
# Rattus norvegicus [19] = experiment: Hypnotic activity in Sprague-Dawley rat assessed as non-rapid eye movement latency period at 3 mg/kg, po administered during active phase; assay type: functional; method in brief: as §1
# Cytochrome P450 2D6 = Cytochrome P450 2D6 (Homo sapiens, UniProt P10635); experiment: Inhibition of human CYP2D6 transfected in bactosome expression system by spectrofluorimetry; assay type: ADME; method in brief: as §2
# Sequence of Cytochrome P450 2D6 (P10635 whole entry): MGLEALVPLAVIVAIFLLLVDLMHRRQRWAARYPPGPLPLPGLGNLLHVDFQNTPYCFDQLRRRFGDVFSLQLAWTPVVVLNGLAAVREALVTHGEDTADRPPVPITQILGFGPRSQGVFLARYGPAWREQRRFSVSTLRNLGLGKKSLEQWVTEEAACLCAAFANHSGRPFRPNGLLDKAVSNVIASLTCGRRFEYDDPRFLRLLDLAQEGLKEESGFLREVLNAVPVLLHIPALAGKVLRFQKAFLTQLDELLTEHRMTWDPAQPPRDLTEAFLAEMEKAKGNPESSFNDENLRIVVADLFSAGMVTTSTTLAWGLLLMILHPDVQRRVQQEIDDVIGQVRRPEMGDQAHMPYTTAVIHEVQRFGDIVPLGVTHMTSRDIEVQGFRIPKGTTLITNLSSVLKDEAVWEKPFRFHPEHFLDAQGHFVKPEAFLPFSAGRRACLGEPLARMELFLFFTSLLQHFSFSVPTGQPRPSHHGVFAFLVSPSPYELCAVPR
# Rattus norvegicus [20] = experiment: Hypnotic activity in Sprague-Dawley rat assessed as total sleep time at 3 mg/kg, po administered during active phase; assay type: functional; method in brief: as §1
IC50 (Cytochrome P450 3A4) [µM],fraction unbound [5],IC50 (Cytochrome P450 2C19) [µM],fraction unbound [10],Ki (Histamine H1 receptor [12]) [µM],IC50 (Cytochrome P450 1A2) [µM],IC50 (Cytochrome P450 2C9) [µM],Ki [13] [µM],Ki [14] [µM],Ki (Histamine H1 receptor [16]) [µM],SMILES,Time (Rattus norvegicus [1]) [min],Time (Rattus norvegicus [2]) [min],Time (Rattus norvegicus [3]) [min],Time (Rattus norvegicus [4]) [min],Time (Rattus norvegicus [6]) [min],IC50 [7] [µM],Time (Rattus norvegicus [8]) [min],Time (Rattus norvegicus [9]) [min],Time (Rattus norvegicus [11]) [min],Time (Rattus norvegicus [15]) [min],further results
> 10,0.12,> 10,0.032,0.00631,> 10,> 10,0.0158,0.00631,0.00562,O=C(O)C1CN(C2CC[C@]3(Cc4ccccc4Cc4ccccc43)C2)C1 (stereo not given in full),87.4,16.1,10.7,77.8,118.6,> 50.1,98.1,64.5,58.1,81.6,Ki [17]: 0.0794 µM; Time (Rattus norvegicus [18]): 130.5 min; Time (Rattus norvegicus [19]): 51.6 min; IC50 (Cytochrome P450 2D6): > 10 µM; Time (Rattus norvegicus [20]): 134.7 min
> 10,0.171,> 10,0.04,0.0501,> 10,> 10,0.0316,0.0316,0.0141,O=C(O)C1CN(C2CCC3(Cc4ccccc4Oc4ccccc43)C2)C1 (stereo not given),107.3,15.1,13.3,67,123.2,> 50.1,120.7,63.4,37.8,77.7,Ki [17]: 0.794 µM; Time (Rattus norvegicus [18]): 139.5 min; Time (Rattus norvegicus [19]): 37.9 min; IC50 (Cytochrome P450 2D6): > 10 µM; Time (Rattus norvegicus [20]): 138.3 min
> 10,0.182,> 10,0.031,0.0501,> 10,> 10,0.0794,0.0631,0.00468,O=C(O)C1CCN(C2CC[C@]3(Cc4ccccc4Cc4ccccc43)C2)CC1 (stereo not given in full),84.7,11,9.7,83.6,94.2,> 63.1,94.4,83.8,69.8,77.9,Ki [17]: 0.158 µM; Time (Rattus norvegicus [18]): 104 min; Time (Rattus norvegicus [19]): 51.4 min; IC50 (Cytochrome P450 2D6): > 10 µM; Time (Rattus norvegicus [20]): 105.2 min
